Test results from ChEMBL document CHEMBL1136005 (J Med Chem, 2002).
Values after ≈ are worked out from the molar mass of the structure shown.

Experiments:
[1] = Plasma concentration was determined after 1 hr at a dose 30 mg/kg administered orally to rat-7; assay type: ADME, organism-based; design: dose 30 mg/kg, route oral; conditions: po
Summary of the method: (§1)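 Sprague-Dawley rats, n=2 per compound, dosed orally at 30 mg/kg. Plasma drug concentration measured 1 and 8 h after dosing.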

[2] = Plasma concentration was determined after 8 hr at a dose 30 mg/kg administered orally to rat-7; assay type: ADME, organism-based; design: dose 30 mg/kg, route oral; conditions: po; summary of the method: as §1
[3] = Plasma concentration was determined after 8 hr at a dose 30 mg/kg administered orally to rat-8; assay type: ADME, organism-based; design: dose 30 mg/kg, route oral; conditions: po; summary of the method: as §1
[4] = target: Platelet-derived growth factor receptor (Homo sapiens, UniProt P09619+P16234); experiment: Concentration required for 50% inhibition against autophosphorylation of Platelet-derived growth factor receptor beta in intact cells using a two site ELISA; assay type: cell-based
[5] = Plasma concentration was determined after 1 hr at a dose 30 mg/kg administered orally to rat-8; assay type: ADME, organism-based; design: dose 30 mg/kg, route oral; conditions: po; summary of the method: as §1
[6] = Plasma concentration was determined after 1 hr at a dose 30 mg/kg administered orally to rat-3; assay type: ADME, organism-based; design: dose 30 mg/kg, route oral; conditions: po; summary of the method: as §1
[7] = Plasma concentration was determined after 1 hr at a dose 30 mg/kg administered orally to rat-4; assay type: ADME, organism-based; design: dose 30 mg/kg, route oral; conditions: po; summary of the method: as §1
[8] = Plasma concentration was determined after 8 hr at a dose 30 mg/kg administered orally to rat-3; assay type: ADME, organism-based; design: dose 30 mg/kg, route oral; conditions: po; summary of the method: as §1
[9] = Plasma concentration was determined after 8 hr at a dose 30 mg/kg administered orally to rat-4; assay type: ADME, organism-based; design: dose 30 mg/kg, route oral; conditions: po; summary of the method: as §1
[10] = target: Platelet-derived growth factor receptor alpha (Homo sapiens, UniProt P16234); experiment: Inhibition of PDGF receptor alpha autophosphorylation
[11] = target: Fibroblast growth factor receptor (Homo sapiens, UniProt P22607+P11362+P22455+P21802); experiment: Inhibition of Fibroblast growth factor receptor autophosphorylation; assay type: protein assay
[12] = target: T1, Receptor-type tyrosine-protein kinase FLT3 (Homo sapiens, UniProt P36888); experiment: Inhibition of Flt3 autophosphorylation
T1 sequence (P36888 whole entry): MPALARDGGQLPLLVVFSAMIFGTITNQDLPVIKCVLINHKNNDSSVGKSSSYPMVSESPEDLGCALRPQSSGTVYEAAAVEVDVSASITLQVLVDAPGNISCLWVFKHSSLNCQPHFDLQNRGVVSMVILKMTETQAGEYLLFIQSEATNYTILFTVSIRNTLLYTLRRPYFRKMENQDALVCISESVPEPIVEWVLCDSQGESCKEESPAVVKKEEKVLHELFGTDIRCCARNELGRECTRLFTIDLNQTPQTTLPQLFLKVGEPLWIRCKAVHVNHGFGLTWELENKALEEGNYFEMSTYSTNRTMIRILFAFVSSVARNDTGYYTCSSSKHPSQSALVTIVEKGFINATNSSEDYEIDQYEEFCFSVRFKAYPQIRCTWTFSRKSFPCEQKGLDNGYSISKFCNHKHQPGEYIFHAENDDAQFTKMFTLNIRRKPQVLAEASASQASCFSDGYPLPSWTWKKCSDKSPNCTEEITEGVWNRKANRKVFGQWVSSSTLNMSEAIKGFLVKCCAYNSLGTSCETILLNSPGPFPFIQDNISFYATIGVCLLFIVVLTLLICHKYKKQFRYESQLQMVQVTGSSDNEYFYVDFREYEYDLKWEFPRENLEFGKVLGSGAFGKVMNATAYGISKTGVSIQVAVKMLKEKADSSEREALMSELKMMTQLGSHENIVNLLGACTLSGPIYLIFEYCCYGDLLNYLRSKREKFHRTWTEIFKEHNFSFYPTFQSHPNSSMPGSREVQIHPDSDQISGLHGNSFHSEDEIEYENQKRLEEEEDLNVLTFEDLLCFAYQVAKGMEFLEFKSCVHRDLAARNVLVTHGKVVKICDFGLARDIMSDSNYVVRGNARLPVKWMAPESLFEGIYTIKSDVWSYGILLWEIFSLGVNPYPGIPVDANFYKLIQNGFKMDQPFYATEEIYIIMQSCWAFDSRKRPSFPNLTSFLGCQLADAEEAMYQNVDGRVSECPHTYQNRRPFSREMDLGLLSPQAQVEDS

[13] = target: Mitogen-activated protein kinase; ERK1/ERK2 (Homo sapiens, UniProt P27361+P28482); experiment: Inhibition of Extracellular signal-regulated kinase (Erk); assay type: protein assay
Summary of the method: (§2)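 Substrate phosphorylation measured in an in vitro assay with purified enzyme; IC50 values in µmol/L.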

[14] = target: Mast/stem cell growth factor receptor Kit (Homo sapiens, UniProt P10721); experiment: Inhibition of Mast/stem cell growth factor receptor (c-kit) autophosphorylation
[15] = target: T2, Dual specificity mitogen-activated protein kinase kinase 3 (Homo sapiens, UniProt P46734); experiment: Inhibition of Mitogen activated protein kinase kinase 3; summary of the method: as §2
T2 sequence (P46734 whole entry): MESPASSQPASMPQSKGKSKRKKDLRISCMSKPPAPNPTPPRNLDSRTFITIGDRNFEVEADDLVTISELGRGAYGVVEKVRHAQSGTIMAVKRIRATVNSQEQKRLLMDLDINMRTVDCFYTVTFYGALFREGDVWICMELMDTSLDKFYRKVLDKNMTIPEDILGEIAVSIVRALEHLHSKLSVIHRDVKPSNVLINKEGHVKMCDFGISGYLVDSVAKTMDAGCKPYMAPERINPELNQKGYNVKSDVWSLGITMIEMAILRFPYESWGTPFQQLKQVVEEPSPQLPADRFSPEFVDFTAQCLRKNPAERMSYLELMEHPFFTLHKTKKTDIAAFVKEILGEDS

[16] = target: Dual specificity mitogen-activated protein kinase kinase 1 (Homo sapiens, UniProt Q02750); experiment: Inhibition of Mitogen activated protein kinase kinase 1; summary of the method: as §2
[17] = target: MAP kinase p38 (Homo sapiens, UniProt O15264+Q15759+Q16539+P53778); experiment: Inhibition of Mitogen-activated protein kinase p38; assay type: protein assay; summary of the method: as §2
[18] = target: T3, Dual specificity mitogen-activated protein kinase kinase 6 (Homo sapiens, UniProt P52564); experiment: Inhibition of Mitogen activated protein kinase kinase 6; summary of the method: as §2
T3 sequence (P52564 whole entry): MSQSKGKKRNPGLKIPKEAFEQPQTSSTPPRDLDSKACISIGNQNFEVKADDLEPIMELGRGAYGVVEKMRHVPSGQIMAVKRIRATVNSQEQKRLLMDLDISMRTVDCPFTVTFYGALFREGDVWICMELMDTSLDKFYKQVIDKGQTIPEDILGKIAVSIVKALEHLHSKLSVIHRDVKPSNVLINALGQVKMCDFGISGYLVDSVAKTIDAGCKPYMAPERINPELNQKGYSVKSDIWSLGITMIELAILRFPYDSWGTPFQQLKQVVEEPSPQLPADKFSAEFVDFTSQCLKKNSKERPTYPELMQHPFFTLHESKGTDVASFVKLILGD

[19] = target: Protein kinase C (PKC); experiment: Inhibition of Protein kinase C; assay type: protein assay; summary of the method: as §2
[20] = target: cAMP-dependent protein kinase (PKA) (Homo sapiens, UniProt P22694+P17612+P22612); experiment: Inhibition of Protein kinase A (PKA); assay type: protein assay; summary of the method: as §2
[21] = target: Proto-oncogene tyrosine-protein kinase Src (Homo sapiens, UniProt P12931); experiment: Inhibition of Src protein tyrosine kinase; summary of the method: as §2
[22] = target: Mitogen-activated protein kinase 8 (Homo sapiens, UniProt P45983); experiment: Inhibition of c-Jun N-terminal kinase (Jnk); summary of the method: as §2
[23] = target: Macrophage colony-stimulating factor 1 receptor (Homo sapiens, UniProt P07333); experiment: Inhibition of Colony stimulating factor 1 receptor (CSF-1R) autophosphorylation
[24] = Plasma concentration was determined after 8 hr at a dose 30 mg/kg administered orally to rat-11; assay type: ADME, organism-based; design: dose 30 mg/kg, route oral; conditions: po; summary of the method: as §1
[25] = Solubility in aqueous phosphate buffer (pH 7.4) at 20c was determined; assay type: physicochemical
[26] = Plasma concentration was determined after 1 hr at a dose 30 mg/kg administered orally to rat-12; assay type: ADME, organism-based; design: dose 30 mg/kg, route oral; conditions: po; summary of the method: as §1
[27] = pharmacokinetic parameter was evaluated after oral administration of 30 mg/kg to rat; assay type: ADME, organism-based; design: dose 30 mg/kg, route oral; conditions: in vivo
Summary of the method: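 Sprague-Dawley rats, n=3, dosed orally at 30 mg/kg. Plasma drug concentrations were followed to derive Tmax (h), Cmax (µg/mL), T1/2 (h) and AUC0-∞ (µg h/mL).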

[28] = Lipophilicity was reported; assay type: physicochemical; conditions: octanol/water
[29] = Plasma concentration was determined after 8 hr at a dose 30 mg/kg administered orally to rat-12; assay type: ADME, organism-based; design: dose 30 mg/kg, route oral; conditions: po; summary of the method: as §1
[30] = Plasma concentration was determined after 1 hr at a dose 30 mg/kg administered orally to rat-11; assay type: ADME, organism-based; design: dose 30 mg/kg, route oral; conditions: po; summary of the method: as §1

Sequence of Platelet-derived growth factor receptor alpha (P16234 whole entry): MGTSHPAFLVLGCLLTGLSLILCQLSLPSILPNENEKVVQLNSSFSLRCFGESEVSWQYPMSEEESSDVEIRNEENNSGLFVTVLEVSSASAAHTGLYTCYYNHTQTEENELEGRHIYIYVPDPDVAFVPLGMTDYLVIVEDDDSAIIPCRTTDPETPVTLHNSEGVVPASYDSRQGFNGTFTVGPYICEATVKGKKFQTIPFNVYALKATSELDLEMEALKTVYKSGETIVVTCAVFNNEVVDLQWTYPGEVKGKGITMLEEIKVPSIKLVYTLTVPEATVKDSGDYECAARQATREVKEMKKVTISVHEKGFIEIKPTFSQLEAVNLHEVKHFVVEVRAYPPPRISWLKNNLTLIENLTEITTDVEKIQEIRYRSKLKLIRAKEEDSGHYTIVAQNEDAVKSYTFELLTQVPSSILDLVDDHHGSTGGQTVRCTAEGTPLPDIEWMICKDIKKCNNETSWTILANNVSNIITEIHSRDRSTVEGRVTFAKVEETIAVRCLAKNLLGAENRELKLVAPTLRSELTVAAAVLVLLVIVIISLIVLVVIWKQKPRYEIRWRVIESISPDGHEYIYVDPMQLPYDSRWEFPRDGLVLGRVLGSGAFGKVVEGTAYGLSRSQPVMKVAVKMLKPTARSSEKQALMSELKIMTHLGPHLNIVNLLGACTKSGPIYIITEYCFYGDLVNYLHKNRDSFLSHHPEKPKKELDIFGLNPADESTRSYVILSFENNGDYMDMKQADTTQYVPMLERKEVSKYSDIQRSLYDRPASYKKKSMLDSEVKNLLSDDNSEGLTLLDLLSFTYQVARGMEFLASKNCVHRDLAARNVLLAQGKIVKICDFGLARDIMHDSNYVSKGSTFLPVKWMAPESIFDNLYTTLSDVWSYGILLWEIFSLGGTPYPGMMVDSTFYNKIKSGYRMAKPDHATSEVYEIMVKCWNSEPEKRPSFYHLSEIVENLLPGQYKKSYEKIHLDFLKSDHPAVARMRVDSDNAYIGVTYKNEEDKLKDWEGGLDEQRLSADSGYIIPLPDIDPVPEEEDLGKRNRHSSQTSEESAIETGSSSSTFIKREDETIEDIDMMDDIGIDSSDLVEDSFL
Sequence of Macrophage colony-stimulating factor 1 receptor (P07333 whole entry): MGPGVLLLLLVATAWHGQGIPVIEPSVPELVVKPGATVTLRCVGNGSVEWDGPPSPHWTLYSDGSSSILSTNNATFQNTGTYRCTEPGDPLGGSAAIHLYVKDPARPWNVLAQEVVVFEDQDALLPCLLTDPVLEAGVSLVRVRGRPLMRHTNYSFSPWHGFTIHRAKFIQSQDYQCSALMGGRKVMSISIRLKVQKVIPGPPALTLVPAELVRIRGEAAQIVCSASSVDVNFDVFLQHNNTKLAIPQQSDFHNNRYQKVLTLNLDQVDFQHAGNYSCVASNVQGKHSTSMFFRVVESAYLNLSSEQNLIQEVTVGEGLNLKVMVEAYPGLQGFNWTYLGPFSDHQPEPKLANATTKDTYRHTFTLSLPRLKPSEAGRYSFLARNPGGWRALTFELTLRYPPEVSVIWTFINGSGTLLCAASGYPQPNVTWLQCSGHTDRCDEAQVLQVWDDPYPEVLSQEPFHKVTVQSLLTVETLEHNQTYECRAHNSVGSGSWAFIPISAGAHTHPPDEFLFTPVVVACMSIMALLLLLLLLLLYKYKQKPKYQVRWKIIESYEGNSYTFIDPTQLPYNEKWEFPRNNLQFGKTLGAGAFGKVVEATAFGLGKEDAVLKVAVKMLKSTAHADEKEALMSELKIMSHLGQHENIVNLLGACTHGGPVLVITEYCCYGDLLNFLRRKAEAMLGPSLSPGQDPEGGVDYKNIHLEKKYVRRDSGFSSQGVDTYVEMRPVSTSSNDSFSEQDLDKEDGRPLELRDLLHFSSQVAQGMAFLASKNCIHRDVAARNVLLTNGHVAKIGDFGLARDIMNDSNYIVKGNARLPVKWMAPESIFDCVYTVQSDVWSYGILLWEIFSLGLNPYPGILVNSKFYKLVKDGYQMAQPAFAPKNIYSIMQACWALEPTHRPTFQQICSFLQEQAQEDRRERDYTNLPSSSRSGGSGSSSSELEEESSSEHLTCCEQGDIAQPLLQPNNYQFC
Sequence of Dual specificity mitogen-activated protein kinase kinase 1 (Q02750 whole entry): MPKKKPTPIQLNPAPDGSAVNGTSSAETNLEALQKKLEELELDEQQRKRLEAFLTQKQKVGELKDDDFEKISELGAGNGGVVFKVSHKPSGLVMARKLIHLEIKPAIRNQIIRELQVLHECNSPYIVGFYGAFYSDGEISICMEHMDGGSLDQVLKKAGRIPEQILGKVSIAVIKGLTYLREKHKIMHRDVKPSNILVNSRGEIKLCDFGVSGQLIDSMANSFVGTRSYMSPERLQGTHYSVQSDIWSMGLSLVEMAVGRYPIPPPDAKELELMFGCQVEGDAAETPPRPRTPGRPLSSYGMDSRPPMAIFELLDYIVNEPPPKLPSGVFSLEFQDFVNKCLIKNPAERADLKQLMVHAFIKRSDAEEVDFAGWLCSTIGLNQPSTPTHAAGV
Sequence of Mast/stem cell growth factor receptor Kit (P10721 whole entry): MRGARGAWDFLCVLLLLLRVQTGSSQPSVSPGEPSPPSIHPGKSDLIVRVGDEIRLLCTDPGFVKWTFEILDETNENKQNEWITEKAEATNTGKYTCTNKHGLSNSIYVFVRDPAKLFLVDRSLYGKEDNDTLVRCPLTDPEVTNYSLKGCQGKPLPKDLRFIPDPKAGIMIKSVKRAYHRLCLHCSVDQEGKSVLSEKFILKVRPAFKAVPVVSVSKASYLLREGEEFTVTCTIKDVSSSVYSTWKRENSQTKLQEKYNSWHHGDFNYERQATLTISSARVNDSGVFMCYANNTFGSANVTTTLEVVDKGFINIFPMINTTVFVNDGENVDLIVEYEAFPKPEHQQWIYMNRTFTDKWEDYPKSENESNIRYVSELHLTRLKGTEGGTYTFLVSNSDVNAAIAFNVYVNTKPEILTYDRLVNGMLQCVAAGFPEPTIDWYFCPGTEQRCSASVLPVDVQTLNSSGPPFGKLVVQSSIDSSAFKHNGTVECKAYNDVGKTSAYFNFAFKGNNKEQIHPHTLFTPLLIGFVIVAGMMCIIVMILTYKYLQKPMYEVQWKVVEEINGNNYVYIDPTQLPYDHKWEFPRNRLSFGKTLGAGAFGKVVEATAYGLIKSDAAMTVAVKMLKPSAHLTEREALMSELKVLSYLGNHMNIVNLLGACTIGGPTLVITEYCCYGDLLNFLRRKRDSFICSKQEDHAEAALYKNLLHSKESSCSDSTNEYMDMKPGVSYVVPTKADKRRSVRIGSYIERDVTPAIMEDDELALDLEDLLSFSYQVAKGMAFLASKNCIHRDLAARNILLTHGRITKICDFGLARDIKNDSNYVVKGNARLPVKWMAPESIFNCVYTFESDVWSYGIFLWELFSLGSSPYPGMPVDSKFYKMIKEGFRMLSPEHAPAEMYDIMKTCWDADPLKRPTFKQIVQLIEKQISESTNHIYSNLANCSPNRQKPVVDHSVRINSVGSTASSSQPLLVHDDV
Sequence of Mitogen-activated protein kinase 8 (P45983 whole entry): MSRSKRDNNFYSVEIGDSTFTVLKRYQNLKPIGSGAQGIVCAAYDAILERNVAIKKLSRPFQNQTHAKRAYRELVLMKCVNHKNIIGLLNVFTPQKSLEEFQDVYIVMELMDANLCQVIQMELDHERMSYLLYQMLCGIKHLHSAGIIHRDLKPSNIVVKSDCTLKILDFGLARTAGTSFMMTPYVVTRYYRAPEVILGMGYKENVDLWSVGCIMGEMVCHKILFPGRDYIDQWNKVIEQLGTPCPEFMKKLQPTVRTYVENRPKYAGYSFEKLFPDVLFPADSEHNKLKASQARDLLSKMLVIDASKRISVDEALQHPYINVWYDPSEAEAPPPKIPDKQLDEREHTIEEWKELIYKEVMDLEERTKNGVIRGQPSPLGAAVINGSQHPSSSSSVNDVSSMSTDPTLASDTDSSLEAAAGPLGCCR
Sequence of Proto-oncogene tyrosine-protein kinase Src (P12931 2-536 limits assumed): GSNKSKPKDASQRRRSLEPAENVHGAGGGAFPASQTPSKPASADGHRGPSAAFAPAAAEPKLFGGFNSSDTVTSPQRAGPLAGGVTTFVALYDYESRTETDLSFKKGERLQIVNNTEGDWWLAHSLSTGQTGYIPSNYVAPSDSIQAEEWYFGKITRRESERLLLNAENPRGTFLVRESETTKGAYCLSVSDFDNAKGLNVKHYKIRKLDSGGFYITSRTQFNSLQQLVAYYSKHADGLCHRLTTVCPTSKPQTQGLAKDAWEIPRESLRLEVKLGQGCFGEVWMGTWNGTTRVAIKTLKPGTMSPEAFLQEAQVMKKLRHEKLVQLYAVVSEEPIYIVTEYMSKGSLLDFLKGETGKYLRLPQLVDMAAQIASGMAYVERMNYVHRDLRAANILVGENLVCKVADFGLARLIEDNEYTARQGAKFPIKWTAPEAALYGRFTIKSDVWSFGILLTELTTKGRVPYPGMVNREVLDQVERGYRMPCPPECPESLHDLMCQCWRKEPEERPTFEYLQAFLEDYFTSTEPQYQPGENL

COc1ccc(CNC(=S)N2CCN(c3ncnc4cc(OC)c(OC)cc34)CC2)cc1
concentration at 1 h [1]: 2300 ng/mL | concentration at 8 h [2]: 400 ng/mL | concentration at 8 h [3]: 500 ng/mL | IC50 [4]: 100 nM | concentration at 1 h [5]: 2500 ng/mL

COc1cc2ncnc(N3CCN(/C(S)=N\Cc4ccccc4)CC3)c2cc1OC
concentration at 1 h [6]: 5400 ng/mL | concentration at 1 h [7]: 8100 ng/mL | concentration at 8 h [8]: 1600 ng/mL | concentration at 8 h [9]: 900 ng/mL | IC50 [10]: 240 nM | IC50 [11]: > 200 uM l-1 | IC50 [12]: > 30 µM | IC50 [13]: > 30 uM l-1 | IC50 [14]: > 30 µM | IC50 [15]: > 30 µM | IC50 [16]: > 30 µM | IC50 [17]: > 30 uM l-1 | IC50 [18]: > 30 µM | IC50 [19]: > 30 uM l-1 | IC50 [20]: > 30 uM l-1 | IC50 [21]: > 30 µM | IC50 [22]: > 30 µM | IC50 [23]: > 30 µM

COc1cc2ncnc(N3CCN(C(=O)Nc4ccsc4)CC3)c2cc1OC
concentration at 8 h [24]: 3700 ng/mL | solubility [25]: 2 µg/mL (≈ 5.01 µM) | concentration at 1 h [26]: 7700 ng/mL | AUC [27]: 145 µg·h/mL | Cmax [27]: 15900 ng/mL | Tmax [27]: 3.33 h | half-life [27]: 255 min | logD [28]: 2.72 | concentration at 8 h [29]: 700 ng/mL | concentration at 1 h [30]: 12400 ng/mL
